Measurements: ChEMBL document CHEMBL1140904, “Synthesis and analysis of novel glycerolipids for the treatment of metabolic syndrome” (J Med Chem, 2009)

Experiments:
[1] = system: Rattus norvegicus; assay: Effect on fatty acid composition in Wistar rat assessed as change in plasma LCn-6/18:2 level at 250 uM, po after 6 days; type: functional
[2] = system: Rattus norvegicus; assay: Effect on fatty acid composition in Wistar rat assessed as change in liver saturated fatty acid level at 250 uM, po after 6 days; type: functional
In short: (§1)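 Male Wistar rats were gavaged once daily for 6 days with compound in 0.5% CMC at 85 or 250 µmol TTA-equivalent per animal. Controls received palmitic acid. Liver was homogenized in 0.25 M sucrose/10 mM HEPES pH 7.4/1 mM EDTA at 0-4 °C. Lipids were extracted with chloroform:methanol 2:1 and spiked with 21:0 internal standard. Fatty acids were BF3-methanol transesterified and quantified as wt%. Values are mean ± SD, n=5.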

[3] = system: Rattus norvegicus; assay: Decrease in plasma cholesterol level in po dosed Wistar rat after 6 days; type: functional, organism-based
In short: (§2)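 Male Wistar rats (170-210 g), housed in pairs with chow and water, were gavaged once daily for 6 days with test lipid in 0.5% (w/v) carboxymethylcellulose at 85 or 250 µmol TTA-equivalent per animal. Controls received palmitic acid in CMC. Plasma triacylglycerol and cholesterol were measured with an enzymatic kit, and liver levels were also determined. Values are mean ± SD, n=5 rats.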

[4] = system: Rattus norvegicus; assay: Effect on fatty acid composition in Wistar rat assessed as change in plasma saturated fatty acid level at 85 uM, po after 6 days; type: functional
[5] = system: Liver; assay: Drug level in Wistar rat liver at 85 uM, po after 6 days; type: ADME, organism-based; details: in vivo, 144 h; in short: as §1
[6] = system: Rattus norvegicus; assay: Effect on fatty acid composition in Wistar rat assessed as change in plasma MUFA level at 85 uM, po after 6 days; type: functional
[7] = system: Rattus norvegicus; assay: Effect on fatty acid composition in Wistar rat assessed as change in plasma 18;2, n-6 level at 250 uM, po after 6 days; type: functional
[8] = system: Rattus norvegicus; assay: Effect on fatty acid composition in Wistar rat assessed as change in liver LCPUFA, n-6 level at 250 uM, po after 6 days; type: functional; in short: as §1
[9] = system: Rattus norvegicus; assay: Effect on fatty acid composition in Wistar rat assessed as change in plasma 18;2, n-6 level at 85 uM, po after 6 days; type: functional
[10] = system: Rattus norvegicus; assay: Effect on fatty acid composition in Wistar rat assessed as change in plasma LCPUFA, n-6 level at 250 uM, po after 6 days; type: functional
[11] = system: Rattus norvegicus; assay: Induction of PPAR-alpha-regulated CPT2 activity in po dosed Wistar rat after 6 days; type: functional, organism-based
In short: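 Wistar rats were dosed orally for 6 days (85 or 250 µmol TTA-equivalent in 0.5% CMC; palmitic acid controls). CPT-II activity was measured in the liver mitochondrial fraction, prepared from sucrose/HEPES pH 7.4/EDTA homogenate at 0-4 °C. Means ± SD from 5 rats per group.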

[12] = system: Rattus norvegicus; assay: Effect on fatty acid composition in Wistar rat assessed as change in plasma LCn-6/18:2 level at 85 uM, po after 6 days; type: functional
[13] = system: Rattus norvegicus; assay: Effect on fatty acid composition in Wistar rat assessed as change in plasma MUFA level at 250 uM, po after 6 days; type: functional
[14] = system: Rattus norvegicus; assay: Effect on fatty acid composition in Wistar rat assessed as change in liver 18;2, n-6 level at 250 uM, po after 6 days; type: functional; in short: as §1
[15] = system: Rattus norvegicus; assay: Increase in [1-14C]palmitoyl-CoA oxidation in po dosed Wistar rat liver homogenate after 6 days; type: functional, organism-based
In short: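 Rats were dosed by gastric intubation for 6 days with 85 or 250 µmol TTA-equivalent in 0.5% CMC, with palmitic acid controls. Liver was homogenized in 0.25 M sucrose, 10 mM HEPES pH 7.4, 1 mM EDTA at 0-4 °C. Palmitoyl-CoA oxidation was read as acid-soluble products from [1-14C]-palmitoyl-CoA in the postnuclear fraction. Mean ± SD, n=5.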

[16] = system: Rattus norvegicus; assay: Induction of PPAR-alpha-regulated fatty acyl-CoA oxidase activity in po dosed Wistar rat after 6 days; type: functional, organism-based
In short: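 Rats were dosed by gastric intubation for 6 days at 85 or 250 µmol TTA-equivalent in 0.5% CMC, with palmitic acid controls. Fatty acyl-CoA oxidase was measured in the liver postnuclear fraction by a coupled assay, following H2O2 production as the rise in dichlorofluorescein absorbance with palmitoyl-CoA. Mean ± SD, n=5.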

[17] = system: Rattus norvegicus; assay: Effect on fatty acid composition in Wistar rat assessed as change in liver saturated fatty acid level at 85 uM, po after 6 days; type: functional; in short: as §1
[18] = system: Rattus norvegicus; assay: Effect on fatty acid composition in Wistar rat assessed as change in liver PUFA level at 85 uM, po after 6 days; type: functional; in short: as §1
[19] = system: Rattus norvegicus; assay: Effect on fatty acid composition in Wistar rat assessed as change in liver PUFA level at 250 uM, po after 6 days; type: functional; in short: as §1
[20] = system: Rattus norvegicus; assay: Effect on fatty acid composition in Wistar rat assessed as change in plasma PUFA level at 85 uM, po after 6 days; type: functional
[21] = system: Rattus norvegicus; assay: Effect on fatty acid composition in Wistar rat assessed as change in liver MUFA level at 85 uM, po after 6 days; type: functional; in short: as §1
[22] = system: Rattus norvegicus; assay: Effect on fatty acid composition in Wistar rat assessed as change in liver LCn-6/18:2 level at 85 uM, po after 6 days; type: functional; in short: as §1
[23] = system: Rattus norvegicus; assay: Plasma concentration in Wistar rat at 250 uM, po after 6 days; type: ADME, organism-based; details: in vivo, 144 h
[24] = system: Rattus norvegicus; assay: Effect on fatty acid composition in Wistar rat assessed as change in plasma LCPUFA, n-6 level at 85 uM, po after 6 days; type: functional
[25] = system: Rattus norvegicus; assay: Effect on fatty acid composition in Wistar rat assessed as change in plasma saturated fatty acid level at 250 uM, po after 6 days; type: functional
[26] = system: Liver; assay: Drug level in Wistar rat liver at 250 uM, po after 6 days; type: ADME, organism-based; details: in vivo, 144 h; in short: as §1
[27] = system: Rattus norvegicus; assay: Plasma concentration in Wistar rat at 85 uM, po after 6 days; type: ADME, organism-based; details: in vivo, 144 h
[28] = system: Rattus norvegicus; assay: Induction of PPAR-alpha-regulated HMG-CoA synthase activity in po dosed Wistar rat after 6 days; type: functional, organism-based
In short: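 Wistar rats were gavaged daily for 6 days at 85 or 250 µmol TTA-equivalent in 0.5% CMC, with palmitic acid controls. HMG-CoA synthase activity was assayed in the liver postnuclear fraction by the Clinkenbeard method. Mean ± SD, 5 rats/group.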

[29] = system: Rattus norvegicus; assay: Effect on fatty acid composition in Wistar rat assessed as change in liver 18;2, n-6 level at 85 uM, po after 6 days; type: functional; in short: as §1
[30] = system: Rattus norvegicus; assay: Effect on fatty acid composition in Wistar rat assessed as change in liver LCPUFA, n-6 level at 85 uM, po after 6 days; type: functional; in short: as §1
[31] = system: Rattus norvegicus; assay: Effect on fatty acid composition in Wistar rat assessed as change in liver MUFA level at 250 uM, po after 6 days; type: functional; in short: as §1
[32] = system: Rattus norvegicus; assay: Effect on fatty acid composition in Wistar rat assessed as change in plasma PUFA level at 250 uM, po after 6 days; type: functional
[33] = system: Rattus norvegicus; assay: Effect on fatty acid composition in Wistar rat assessed as change in liver LCn-6/18:2 level at 250 uM, po after 6 days; type: functional; in short: as §1
[34] = system: Rattus norvegicus; assay: Decrease in plasma triacylglycerol level in po dosed Wistar rat after 6 days; type: functional, organism-based; in short: as §2

SMILES: CCCCCCCCCCCCCCSCC(=O)O [TETRADECYLTHIOACETIC ACID]
- Activity [1]: 1.06%
- Activity [2]: 38.71%
- Activity [3]: Dose-dependent effect
- Activity [4]: 36.02%
- Drug uptake [5]: 0.36%
- Activity [6]: 23.49%
- Activity [7]: 19.68%
- Activity [8]: 27.66%
- Activity [9]: 18.46%
- Activity [10]: 20.82%
- Activity [11]: Dose-dependent effect
- Activity [12]: 1.03%
- Activity [13]: 21.32%
- Activity [14]: 11.02%
- Activity [15]: Dose-dependent effect
- Activity [16]: Dose-dependent effect
- Activity [17]: 39.67%
- Activity [18]: 5.44%
- Activity [19]: 4.94%
- Activity [20]: 2.47%
- Activity [21]: 17.35%
- Activity [22]: 2.34%
- Drug uptake [23]: 1.6%
- Activity [24]: 18.75%
- Activity [25]: 35%
- Drug uptake [26]: 2.03%
- Drug uptake [27]: 0.32%
- Activity [28]: Dose-dependent effect
- Activity [29]: 11.15%
- Activity [30]: 25.7%
- Activity [31]: 16.86%
- Activity [32]: 2.24%
- Activity [33]: 2.56 dimensionless ratio
- Activity [34]: Dose-dependent effect
